Assay results taken from PubChem BioAssay.
Inconclusive results are not listed.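 Rule for the calls, unless noted: active = RAM network inhibition above 8.4% in each of two replicates, 3 SD over the compound average; inconclusive = above 8.4% inhibition in only one replicate; inactive = 8.4% inhibition or less in each replicate.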

Experiments:
[1] = OD615 S. cerevisiae growth inhibition, permissive medium, pilot counter-assay, permissive growth control for S. cerevisiae lifespan shortening project (AID 705;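 active = growth inhibition above 25% in both replicates, a cutoff set 3 SD above the mean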); details: OD615, 24 h, at 10 µM, stronger effect = higher value
In short: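 System: Engineered DeaD yeast | Buffer or medium: SC raffinose/galactose permissive medium | Incubation: Cells pre-grown 4 h, then 24 h compound exposure, 30 °C humidified | Measured by: Absorbance (optical density) at 615 nm | Read-out: Reduction in yeast growth (OD615)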

[2] = Restrictive medium S. cerevisiae growth inhibition, OD615, pilot screen of yeast lifespan reduction project, restrictive growth control (AID 706;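 active = growth inhibition above a set limit, 3 SD over mean compound inhibition, in both replicates, cut at about 43% in these data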;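 note: modified DeaD lifespan yeast strain shifted to restrictive glucose medium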); details: OD615, 48 h, at 10 µM, stronger effect = higher value
In short: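 Material: modified S. cerevisiae; Medium: glucose-based CSMM-D restrictive medium; Compound dosing: one concentration, 10 µM final, 0.25% DMSO; Incubation: 48 h compound exposure at 30 °C; Measured by: OD615.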

[3] = viability gain of MRP-1-high H69AR cells under doxorubicin, pilot screen, MRP-1 activator project, CellTiter-Glo, duplicate (AID 807;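 active = viability increase at or above a cutoff of the median across tested compounds plus 3 SD, cut at about 8.5% in these data, passing the limit was not always enough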;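 note: compound pretreatment 18-22 h then 72 h combined with doxorubicin; 0% = doxorubicin alone and 100% = vehicle without doxorubicin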); details: H69AR viability with doxorubicin, CellTiter-Glo luminescence; at 10 µM; stronger effect = higher value
[4] = growth suppression of PTEN-deleted HCT116, pilot screen, cell-based, HCT116 clonal line, CellTiter-Glo (AID 824;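 active = viability at or below 27.92% in each of two runs, the all-compound median minus 4 SD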;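 note: 0% = 20 µM Hyamine control and 100% = vehicle cell control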); details: 60 h, at 10 µM, stronger effect = lower value
[5] = inhibitors of the yeast RAM network, pilot screen, dse1pr::URA3 reporter, 5-FOA selection (AID 869;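 active = inhibition over a set limit, the all-compound mean plus 3 SD, in both replicate runs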;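 note: 0% = DMSO wells with no growth and 100% = 10 µM 1-NA-PP1 with full growth; RAM network block rescues cells from 5-FOA so hits raise OD615 growth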); details: S. cerevisiae dse1pr::URA3 5-FOA growth, OD615, 2 d; at 10 µM; stronger effect = higher value; strain carries analog-sensitive mutant Cbk1 kinase
[6] = RAM signaling pathway blockade in yeast – S. cerevisiae, Pdr1DBD-CYC8 efflux-inhibited sensitized strain, primary screen (AID 1298);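 note: 0% = DMSO untreated cells without growth and 100% = 10 µM 1-NA-PP1 full growth; higher means more yeast growth rescued from 5-FOA killing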; details: S. cerevisiae cbk1-as DSE1-URA3 strain, 5-FOA growth OD615, 2 d; at 50 µM; stronger effect = higher value

CCOC(=O)N1CCN(C(=O)CN(C2CCCCC2)S(=O)(=O)c2ccc(C)cc2)CC1
inactive: growth inhibition [1] -13.9% | growth inhibition [2] -3.6% | viability increase [3] -4.47% | viability [4] 97.3% | inhibition [5] 1.92% | RAM network inhibition [6] -1.07%

COc1cc(OC)cc(C(=O)Nc2cccc(C(C)=O)c2)c1
inactive: growth inhibition [1] -6.17% | growth inhibition [2] -2.38% | viability increase [3] -2.42% | viability [4] 89.9% | inhibition [5] 1.7% | RAM network inhibition [6] 1.49%

CCCC(C)NC(=O)c1ccc(F)cc1 (stereo not given)
inactive: growth inhibition [1] -11.8% | growth inhibition [2] -7.83% | viability increase [3] -1.81% | viability [4] 99.9% | inhibition [5] 0.66% | RAM network inhibition [6] 1.8%

CC1=CCC(C(=O)O)C(C(=O)O)C1 (stereo not given)
inactive: growth inhibition [1] -2.08% | growth inhibition [2] -10.3% | viability increase [3] -2.04% | viability [4] 95.7% | inhibition [5] 1.69% | RAM network inhibition [6] 1.34%

O=C(CCCC(=O)N1CCCc2ccccc21)N1CCCc2ccccc21
inactive: growth inhibition [1] -8.11% | growth inhibition [2] -5.5% | viability increase [3] -4.74% | viability [4] 95.3% | inhibition [5] 2.04% | RAM network inhibition [6] 1.5%

O=C(CN1C(=O)c2ccccc2S1(=O)=O)N1CCN(c2ccccc2F)CC1
inactive: growth inhibition [1] 0.11% | growth inhibition [2] 5.53% | viability increase [3] -3.37% | viability [4] 101% | inhibition [5] 2.07% | RAM network inhibition [6] 2.92%

CCOc1c(Br)cc(C(N)=O)cc1OC
inactive: growth inhibition [1] 5.05% | growth inhibition [2] -3.4% | viability increase [3] -2.49% | viability [4] 101% | inhibition [5] 0.87% | RAM network inhibition [6] 2.56%

CCOC(=O)N1CCc2c(sc(NC(=O)c3ccc(Cl)s3)c2C(N)=O)C1
inactive: growth inhibition [1] -0.755% | growth inhibition [2] 5.5% | viability increase [3] -2.73% | viability [4] 40% | inhibition [5] 0.53% | RAM network inhibition [6] -0.87%

CCC(C)(C(=O)NC1CCCC1)N(C(=O)CNC(C)=O)c1ccccc1 (stereo not given)
inactive: growth inhibition [1] -11.6% | growth inhibition [2] -1.64% | viability increase [3] -1.96% | viability [4] 98.3% | inhibition [5] 3.23% | RAM network inhibition [6] 3.45%

Cc1c(C(=O)NCC2CCCO2)oc2ccc(S(=O)(=O)N3CCCC3)cc12 (stereo not given)
inactive: growth inhibition [1] -6.79% | growth inhibition [2] -3.9% | viability increase [3] -2.38% | viability [4] 91.6% | inhibition [5] 2% | RAM network inhibition [6] 1.44%

Cc1c(C)[n+](=O)c(-c2ccc(F)cc2)c(C)n1[O-]
inactive: growth inhibition [1] -1.22% | growth inhibition [2] 3.79% | viability increase [3] -3.29% | viability [4] 98.3% | inhibition [5] 0.535% | RAM network inhibition [6] 4.01%

CN1CCN(C(=O)c2c(NC(=O)c3ccco3)sc3c2CCC(C(C)(C)C)C3)CC1 (stereo not given)
inactive: growth inhibition [1] -11.3% | growth inhibition [2] 1.13% | viability increase [3] -2.04% | viability [4] 79.9% | inhibition [5] -0.17% | RAM network inhibition [6] 0.15%

COCCNC(=O)c1ccc2c(=O)n(CCOC)c(=O)[nH]c2c1
inactive: growth inhibition [1] -8.7% | growth inhibition [2] -15.7% | viability increase [3] -3.33% | viability [4] 91.3% | inhibition [5] 0.805% | RAM network inhibition [6] 0.78%

CCN1CCN(c2cc(C)c3cc(NC(=O)c4ccc5c(c4)OCO5)ccc3n2)CC1
inactive: growth inhibition [1] -12.3% | growth inhibition [2] -7.6% | viability increase [3] -8.06% | viability [4] 47.2% | inhibition [5] -0.365% | RAM network inhibition [6] 3.21%

CC(C)CC(NC(=O)C1CCC(C)CC1)C(=O)Nc1cccnc1 (stereo not given)
inactive: growth inhibition [1] -8.21% | growth inhibition [2] -12.6% | viability increase [3] -3.68% | viability [4] 89.5% | inhibition [5] 0.035% | RAM network inhibition [6] 0.05%

Cn1c(C(=O)NCCCN2CCN(c3ccccc3F)CC2)cc2c(=O)n(C)c3ccccc3c21
inactive: growth inhibition [1] -3.28% | growth inhibition [2] -4.87% | viability increase [3] -8.02% | viability [4] 54.9% | inhibition [5] 0.6% | RAM network inhibition [6] 0.96%

Cc1cc2nc3c(c(=O)n2[nH]1)CCCC3
inactive: growth inhibition [1] -6.41% | growth inhibition [2] 0.415% | viability increase [3] -1.07% | viability [4] 105% | inhibition [5] 1.09% | RAM network inhibition [6] -0.25%

O=C1c2ccccc2N2C(=O)c3ccccc3C2N1Cc1ccco1 (stereo not given)
inactive: growth inhibition [1] -9.32% | growth inhibition [2] -5.68% | viability increase [3] -4.74% | viability [4] 85.1% | inhibition [5] 3.68% | RAM network inhibition [6] 3.03%

NC(=O)CCn1nc(-c2ccccc2)c2ccccc2c1=O
inactive: growth inhibition [1] 6.63% | growth inhibition [2] 13.7% | viability increase [3] -2.48% | viability [4] 96.8% | inhibition [5] 0.31% | RAM network inhibition [6] 0%

CCn1c(C)c2c(C)nnc(C)c2c1C
inactive: growth inhibition [1] -7.03% | growth inhibition [2] -3.61% | viability increase [3] -3.11% | viability [4] 91.5% | inhibition [5] 1.05% | RAM network inhibition [6] -0.52%

COCCOC(=O)c1c(C)oc2ccc(OC(=O)c3cccs3)cc12
inactive: growth inhibition [1] -11.1% | growth inhibition [2] -17% | viability increase [3] 1.16% | viability [4] 104% | inhibition [5] 2.33% | RAM network inhibition [6] 6.79%

COc1ccc(C2C(C(=O)N3CCN(c4ccccc4F)CC3)c3ccccc3C(=O)N2C)cc1 (stereo not given)
inactive: growth inhibition [1] -12.2% | growth inhibition [2] -6.36% | viability increase [3] -5.64% | viability [4] 74.3% | inhibition [5] 1.3% | RAM network inhibition [6] 4.16%

Cc1cccc(N(CC(=O)Nc2c(C)n(C)n(-c3ccccc3)c2=O)S(C)(=O)=O)c1
inactive: growth inhibition [1] -9.29% | growth inhibition [2] -0.62% | viability increase [3] -0.12% | viability [4] 106% | inhibition [5] 1.61% | RAM network inhibition [6] 1.64%

COC(=O)C(C)Sc1nnc(-c2ccncc2)o1 (stereo not given)
inactive: growth inhibition [1] -6.28% | growth inhibition [2] -8.81% | viability increase [3] -0.71% | viability [4] 99.4% | inhibition [5] 1.64% | RAM network inhibition [6] 0.1%

COc1cc(C)c(C(C)C)cc1S(=O)(=O)n1cnc(C)c1
inactive: growth inhibition [1] 0.115% | growth inhibition [2] 6.4% | viability increase [3] -3.58% | viability [4] 37.8% | inhibition [5] 0.425% | RAM network inhibition [6] 4.02%

CC1Cc2ccccc2N1Cc1nc2scc(-c3cccs3)c2c(=O)[nH]1 (stereo not given)
inactive: growth inhibition [1] 1.81% | growth inhibition [2] 0.44% | viability increase [3] -3.6% | viability [4] 95.3% | inhibition [5] 1.77% | RAM network inhibition [6] 5.16%

COc1cc(NS(=O)(=O)c2ccc(NC(=O)COc3ccc(C)cc3)cc2)nc(OC)n1
inactive: growth inhibition [1] -14.3% | growth inhibition [2] -7.79% | viability increase [3] -1.12% | viability [4] 102% | inhibition [5] 1.73% | RAM network inhibition [6] 3.5%

CCN(CC)C(=O)CSc1nsc(SCC(=O)N(CC)CC)c1C#N
inactive: growth inhibition [1] -9.3% | growth inhibition [2] 6.27% | viability increase [3] -2.27% | viability [4] 95.3% | inhibition [5] 1.22% | RAM network inhibition [6] 6.13%

CCCCC1CC(CSc2ncn[nH]2)OC1=O (stereo not given)
inactive: growth inhibition [1] -11.3% | growth inhibition [2] -7.68% | viability increase [3] 1.38% | viability [4] 98% | inhibition [5] 1.21% | RAM network inhibition [6] 0.01%

CCCC(=O)Nc1cccc(C(=O)Nc2nccs2)c1
inactive: growth inhibition [1] -9.54% | growth inhibition [2] 0.885% | viability increase [3] 0.65% | viability [4] 102% | inhibition [5] 0.285% | RAM network inhibition [6] 0.41%

CC(C)CC(NC(=O)C1CCCCC1)C(=O)NCc1ccccn1 (stereo not given)
inactive: growth inhibition [1] 1.21% | growth inhibition [2] -10.9% | viability increase [3] -4.03% | viability [4] 94.4% | inhibition [5] 1.04% | RAM network inhibition [6] -0.2%

CCN1CCN(CCNC(=O)C2CCCN(Cc3nc(-c4cccc(Cl)c4)oc3C)C2)CC1 (stereo not given)
inactive: growth inhibition [1] -9.33% | growth inhibition [2] -13.1% | viability increase [3] -6.96% | viability [4] 35% | inhibition [5] -1.05% | RAM network inhibition [6] 0.71%

Cc1ccc(N(CC(=O)NC2CC3CCC2C3)S(C)(=O)=O)cc1C (stereo not given)
inactive: growth inhibition [1] -2.18% | growth inhibition [2] -4.39% | viability increase [3] -2.03% | viability [4] 96.8% | inhibition [5] 1.26% | RAM network inhibition [6] 5.17%

Cc1onc(-c2ccccc2)c1C(=O)Nc1ccc2c(C)cc(=O)oc2c1
inactive: growth inhibition [1] -3.97% | growth inhibition [2] -0.655% | viability increase [3] -2.9% | viability [4] 103% | inhibition [5] 3.31% | RAM network inhibition [6] 2.2%

CCC(=O)N1CCc2cc(Br)cc(S(=O)(=O)NCc3ccco3)c21
inactive: growth inhibition [1] -4% | growth inhibition [2] -12.8% | viability increase [3] -5.07% | viability [4] 96.8% | inhibition [5] 1.7% | RAM network inhibition [6] 1.85%

Cc1ccc(CNC(=O)c2oc3ccc(S(=O)(=O)N4CCC5(CC4)OCCO5)cc3c2C)cc1
inactive: growth inhibition [1] -11% | growth inhibition [2] -10% | viability increase [3] -0.6% | viability [4] 52.6% | inhibition [5] 1.35% | RAM network inhibition [6] 2.87%

C#CCN1C(=O)C(O)(CC(=O)c2ccc3c(c2)OCCO3)c2ccccc21 (stereo not given)
inactive: growth inhibition [1] -19% | growth inhibition [2] -18.4% | viability increase [3] -2.81% | viability [4] 49.2% | inhibition [5] 0.74% | RAM network inhibition [6] 6.75%

COc1ccc(OC(C)C(=O)Nc2cccc(OC)c2)cc1 (stereo not given)
inactive: growth inhibition [1] -4.58% | growth inhibition [2] -2.9% | viability increase [3] -4.64% | viability [4] 97.9% | inhibition [5] 0.625% | RAM network inhibition [6] -0.52%

COc1cc2c(C(=O)N3CCN(Cc4ccc5c(c4)OCO5)CC3)cn(C)c(=O)c2cc1OC
inactive: growth inhibition [1] -8.34% | growth inhibition [2] -4.51% | viability increase [3] -6.92% | viability [4] 95.6% | inhibition [5] 0.85% | RAM network inhibition [6] 1.29%

CN(C)c1ccc(C(=O)Nc2ccc(S(=O)(=O)NC3=NCCCCC3)cc2)cc1
inactive: growth inhibition [1] -6.28% | growth inhibition [2] -8.65% | viability increase [3] -3.44% | viability [4] 99.4% | inhibition [5] 1.61% | RAM network inhibition [6] 3.12%
